ChEMBL document CHEMBL1127450, “Synthesis and antiviral activity evaluation of some aminoadamantane derivatives” (1994)
Values after ≈ are worked out from the molar mass of the structure shown.

Assays:
Assay type in all cases: functional
HEF [1] = experiment: Tested for minimum inhibitory concentration required to reduce virus-induced cytopathicity by 50% on HEF cell line infected with vaccinia virus; conditions: Homo sapiens
Procedure, shortened: (§1)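 Human embryonic skin-muscle fibroblasts (HEF) were infected with the stated virus. The value is the concentration that reduces virus-induced cytopathicity by 50%. Values are averages of at least two separate experiments.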

CCRF-CEM [2] = experiment: Tested for minimum inhibitory concentration required to reduce virus-induced cell viability by 50% on CEM cell line; conditions: Homo sapiens
Vero [3] = experiment: Tested for minimum inhibitory concentration required to reduce virus-induced cytopathicity by 50% on vero cell line infected with Reo 1 virus; conditions: Chlorocebus sabaeus
Procedure, shortened: (§2)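 HeLa (human epithelial), MDCK (Madin-Darby canine kidney) or Vero (African green monkey kidney) cells were infected with the stated virus. The value is the concentration that reduces virus-induced cytopathicity by 50%. Values are averages of at least two separate experiments.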

HEF [4] = experiment: Tested for minimum inhibitory concentration required to reduce virus-induced cytopathicity by 50% on HEF cell line infected with HSV-1 virus; conditions: Homo sapiens; procedure, shortened: as §1
CCRF-CEM [5] = experiment: Tested for minimum inhibitory concentration required to reduce virus-induced cytopathicity by 50% on CEM cell line infected with HIV-2 virus; conditions: Homo sapiens
HEF [6] = experiment: Tested for minimum inhibitory concentration required to reduce virus-induced cytopathicity by 50% on HEF cell line infected with thymidine kinase-deficient herpes simplex virus type 1 (TK-HSV-1); conditions: Homo sapiens; procedure, shortened: as §1
HEF [7] = experiment: Tested for minimum inhibitory concentration required to reduce […] by 50% on HEF cell line; conditions: Homo sapiens
Procedure, shortened: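 Human embryonic lung fibroblasts (HEF) were used for cell proliferation. The value is the concentration that reduces cell proliferation by 50%. Values are averages of at least two separate experiments.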

HEF [8] = experiment: Tested for minimum inhibitory concentration required to cause a microscopically detectable alteration of normal cell morphology by 50% on HEF cell line; conditions: Homo sapiens
Procedure, shortened: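 Human embryonic skin-muscle fibroblasts (HEF) were used. The value is the minimum concentration that causes a microscopically detectable alteration of normal cell morphology. Values are averages of at least two separate experiments.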

HEF [9] = experiment: Tested for minimum inhibitory concentration required to reduce virus-induced cytopathicity by 50% on HEF cell line infected with vesicular stomatitis virus; conditions: Homo sapiens; procedure, shortened: as §1
MDCK [10] = experiment: Tested for minimum inhibitory concentration required to reduce virus-induced cytopathicity by 50% on MDCK cell line infected with influenza B virus; conditions: Canis lupus familiaris; procedure, shortened: as §2
HeLa [11] = experiment: Tested for minimum inhibitory concentration required to cause a microscopically detectable alteration of normal cell morphology by 50% on HeLa cell line; conditions: Homo sapiens
Procedure, shortened: (§3)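 HeLa (human epithelial), MDCK (Madin-Darby canine kidney) or Vero (African green monkey kidney) cells were scored by microscopy. The value is the minimum concentration that causes a detectable alteration of normal cell morphology. Values are averages of at least two separate experiments.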

HEF [12] = experiment: Tested for minimum inhibitory concentration required to reduce virus-induced cytopathicity by 50% on HEF cell line infected with HSV-2 virus; conditions: Homo sapiens; procedure, shortened: as §1
Vero [13] = experiment: Tested for minimum inhibitory concentration required to cause a microscopically detectable alteration of normal cell morphology by 50% on vero cell line; conditions: Chlorocebus sabaeus; procedure, shortened: as §3
MDCK [14] = experiment: Tested for minimum inhibitory concentration required to reduce virus-induced cytopathicity by 50% on MDCK cell line infected with influenza A virus; conditions: Canis lupus familiaris; procedure, shortened: as §2
HeLa [15] = experiment: Tested for minimum inhibitory concentration required to reduce virus-induced cytopathicity by 50% on HeLa cell line infected with polio 1 virus; conditions: Homo sapiens; procedure, shortened: as §2
MDCK [16] = experiment: Tested for minimum inhibitory concentration required to cause a microscopically detectable alteration of normal cell morphology by 50% on MDCK cell line; conditions: Canis lupus familiaris; procedure, shortened: as §3
CCRF-CEM [17] = experiment: Tested for minimum inhibitory concentration required to reduce virus-induced cytopathicity by 50% was evaluated on CEM cell line infected with HIV-1 virus; conditions: Homo sapiens
Vero [18] = experiment: Tested for minimum inhibitory concentration required to reduce virus-induced cytopathicity by 50% on vero cell line infected with sindbis virus; conditions: Chlorocebus sabaeus; procedure, shortened: as §2
Vero [19] = experiment: Tested for minimum inhibitory concentration required to reduce virus-induced cytopathicity by 50% on vero cell line infected with semliki forest virus; conditions: Chlorocebus sabaeus; procedure, shortened: as §2
HeLa [20] = experiment: Tested for minimum inhibitory concentration required to reduce virus-induced cytopathicity by 50% on HeLa cell line infected with RSV virus; conditions: Homo sapiens; procedure, shortened: as §2
Vero [21] = experiment: Tested for minimum inhibitory concentration required to reduce virus-induced cytopathicity by 50% on vero cell line infected with parainfluenza 3 virus; conditions: Chlorocebus sabaeus; procedure, shortened: as §2
Vero [22] = experiment: Tested for minimum inhibitory concentration required to reduce virus-induced cytopathicity by 50% on vero cell line infected with coxsackie B4 virus; conditions: Chlorocebus sabaeus; procedure, shortened: as §2

Structure (SMILES)	MIC50 (HEF [1])	MIC50 (CCRF-CEM [2])	MIC50 (Vero [3])	MIC50 (HEF [4])	MIC50 (CCRF-CEM [5])	MIC50 (HEF [6])	MIC50 (HEF [8])	MIC50 (HEF [9])	MIC50 (MDCK [10])	MIC50 (HeLa [11])	MIC50 (HEF [12])	MIC50 (Vero [13])	MIC50 (MDCK [14])	MIC50 (HeLa [15])	MIC50 (MDCK [16])	MIC50 (Vero [18])	MIC50 (Vero [19])	MIC50 (HeLa [20])	MIC50 (Vero [21])	MIC50 (Vero [22])	further results
C1CNC2(C1)C1CC3CC(C1)CC2C3 (stereo not drawn)	> 200 µg/mL	100 µg/mL (≈ 523 µM)	> 200 µg/mL	200 µg/mL (≈ 1050 µM)	> 40 µg/mL	> 200 µg/mL	≥ 400 µg/mL	> 200 µg/mL	> 200 µg/mL	> 200 µg/mL	> 200 µg/mL	≥ 400 µg/mL	> 30 µg/mL	> 200 µg/mL	> 200 µg/mL	> 200 µg/mL	> 200 µg/mL	> 200 µg/mL	> 200 µg/mL	> 200 µg/mL	MIC50 (HEF [7]): > 50 µg/mL; MIC50 (CCRF-CEM [17]): > 40 µg/mL
CN(C)C1CC12C1CC3CC(C1)CC2C3 (stereo not drawn)	> 200 µg/mL	> 200 µg/mL	400 µg/mL (≈ 1950 µM)	> 200 µg/mL	> 200 µg/mL	> 200 µg/mL	≥ 400 µg/mL	> 200 µg/mL	> 100 µg/mL	≥ 400 µg/mL	> 200 µg/mL	> 400 µg/mL	6 µg/mL (≈ 29.2 µM)	> 400 µg/mL	100 µg/mL (≈ 487 µM)	> 400 µg/mL	> 400 µg/mL	> 200 µg/mL	100 µg/mL (≈ 487 µM)	> 400 µg/mL	MIC50 (HEF [7]): > 200 µg/mL; MIC50 (CCRF-CEM [17]): > 200 µg/mL
CNCC1CC12C1CC3CC(C1)CC2C3 (stereo not drawn)	> 20 µg/mL	4 µg/mL (≈ 19.5 µM)	> 20 µg/mL	> 20 µg/mL	> 8 µg/mL	> 20 µg/mL	40 µg/mL (≈ 195 µM)	> 20 µg/mL	> 20 µg/mL	40 µg/mL (≈ 195 µM)	> 20 µg/mL	40 µg/mL (≈ 195 µM)	> 20 µg/mL	> 20 µg/mL	20 µg/mL (≈ 97.4 µM)	> 20 µg/mL	> 20 µg/mL	30 µg/mL (≈ 146 µM)	> 20 µg/mL	> 20 µg/mL	MIC50 (HEF [7]): 50 µg/mL (≈ 243 µM); MIC50 (CCRF-CEM [17]): > 8 µg/mL
CN(C)CC1CC12C1CC3CC(C1)CC2C3 (stereo not drawn)	> 20 µg/mL	23 µg/mL (≈ 105 µM)	> 70 µg/mL	> 20 µg/mL	> 40 µg/mL	> 20 µg/mL	40 µg/mL (≈ 182 µM)	> 20 µg/mL	> 100 µg/mL	100 µg/mL (≈ 456 µM)	> 20 µg/mL	100 µg/mL (≈ 456 µM)	> 40 µg/mL	> 70 µg/mL	70 µg/mL (≈ 319 µM)	> 70 µg/mL	> 70 µg/mL	40 µg/mL (≈ 182 µM)	> 70 µg/mL	> 70 µg/mL	MIC50 (HEF [7]): 95 µg/mL (≈ 433 µM); MIC50 (CCRF-CEM [17]): > 40 µg/mL
CN1CCCC12C1CC3CC(C1)CC2C3 (stereo not drawn)	> 400 µg/mL	> 200 µg/mL	> 400 µg/mL	≥ 400 µg/mL	> 200 µg/mL	≥ 400 µg/mL	> 400 µg/mL	≥ 400 µg/mL	> 200 µg/mL	> 400 µg/mL	> 400 µg/mL	> 400 µg/mL	0.56 µg/mL (≈ 2.73 µM)	> 400 µg/mL	> 200 µg/mL	> 400 µg/mL	> 400 µg/mL	> 200 µg/mL	> 400 µg/mL	> 400 µg/mL	MIC50 (HEF [7]): > 50 µg/mL; MIC50 (CCRF-CEM [17]): > 200 µg/mL
NC12CC3CC(CC(C3)C1)C2 [AMANTADINE]									> 200 µg/mL	100 µg/mL (≈ 661 µM)			100 µg/mL (≈ 661 µM)		> 100 µg/mL			> 100 µg/mL			
NC(=O)c1ncn([C@@H]2O[C@H](CO)[C@@H](O)[C@H]2O)n1 [RIBAVIRIN]	70 µg/mL (≈ 287 µM)		20 µg/mL (≈ 81.9 µM)	200 µg/mL (≈ 819 µM)		≥ 200 µg/mL	> 400 µg/mL	20 µg/mL (≈ 81.9 µM)	4 µg/mL (≈ 16.4 µM)	> 200 µg/mL	> 400 µg/mL	> 400 µg/mL	1.2 µg/mL (≈ 4.91 µM)	70 µg/mL (≈ 287 µM)	> 200 µg/mL	70 µg/mL (≈ 287 µM)	20 µg/mL (≈ 81.9 µM)	2.8 µg/mL (≈ 11.5 µM)	70 µg/mL (≈ 287 µM)	300 µg/mL (≈ 1230 µM)	
